Screening results from PubChem.
This is a sample that favours compounds with a hit; in the whole collection about 1.8% have one here.
PG9 binder = small molecules binding HIV-1 gp120 antibody PG9; TR-FRET gp120-PG9 antibody binding; inhibition, % at 6.7 µM; 360,000 tested, 0.43% active; in the data active = inhibition above about 8.5%
Rin1-Abl PPI inh = blocks binding of human Rin1 to Abl; P00519+Q13671; TR-FRET Rin1/Abl binding, biochemical; inhibition, % at 7.35 µM; 360,000 tested, 0.4% active; AID 588664; in the data active = inhibition above about 5%, passing the limit was not always enough
Target sequence (P00519 whole entry, looked up): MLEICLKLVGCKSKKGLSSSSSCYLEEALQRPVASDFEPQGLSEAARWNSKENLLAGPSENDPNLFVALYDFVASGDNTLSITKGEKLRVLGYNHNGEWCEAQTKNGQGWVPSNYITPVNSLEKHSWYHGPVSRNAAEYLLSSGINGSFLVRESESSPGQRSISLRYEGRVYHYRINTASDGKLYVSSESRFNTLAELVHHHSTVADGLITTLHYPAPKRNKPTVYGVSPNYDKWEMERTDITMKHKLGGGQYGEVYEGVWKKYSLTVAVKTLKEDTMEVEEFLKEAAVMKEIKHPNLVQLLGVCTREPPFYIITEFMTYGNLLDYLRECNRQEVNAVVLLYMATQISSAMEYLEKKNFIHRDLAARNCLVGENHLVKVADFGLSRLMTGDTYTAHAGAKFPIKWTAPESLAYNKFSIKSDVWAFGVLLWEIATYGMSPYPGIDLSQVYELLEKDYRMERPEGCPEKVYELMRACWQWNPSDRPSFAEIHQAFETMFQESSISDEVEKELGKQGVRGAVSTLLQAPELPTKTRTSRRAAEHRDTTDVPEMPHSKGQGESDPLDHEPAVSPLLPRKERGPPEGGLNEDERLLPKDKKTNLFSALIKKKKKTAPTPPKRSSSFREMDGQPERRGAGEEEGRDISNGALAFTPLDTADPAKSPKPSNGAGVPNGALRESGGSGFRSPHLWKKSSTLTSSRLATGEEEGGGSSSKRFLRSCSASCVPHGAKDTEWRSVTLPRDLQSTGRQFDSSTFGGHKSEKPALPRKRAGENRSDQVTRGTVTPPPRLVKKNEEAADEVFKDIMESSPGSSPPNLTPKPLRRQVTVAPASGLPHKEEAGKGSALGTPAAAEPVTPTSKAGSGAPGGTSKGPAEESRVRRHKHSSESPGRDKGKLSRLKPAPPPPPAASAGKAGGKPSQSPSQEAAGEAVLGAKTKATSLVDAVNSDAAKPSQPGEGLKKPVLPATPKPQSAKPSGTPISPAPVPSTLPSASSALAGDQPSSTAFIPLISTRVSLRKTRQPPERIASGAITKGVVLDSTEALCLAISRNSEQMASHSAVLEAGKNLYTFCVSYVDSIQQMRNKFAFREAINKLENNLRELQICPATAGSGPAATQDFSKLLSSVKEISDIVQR
Target sequence (Q13671 whole entry, looked up): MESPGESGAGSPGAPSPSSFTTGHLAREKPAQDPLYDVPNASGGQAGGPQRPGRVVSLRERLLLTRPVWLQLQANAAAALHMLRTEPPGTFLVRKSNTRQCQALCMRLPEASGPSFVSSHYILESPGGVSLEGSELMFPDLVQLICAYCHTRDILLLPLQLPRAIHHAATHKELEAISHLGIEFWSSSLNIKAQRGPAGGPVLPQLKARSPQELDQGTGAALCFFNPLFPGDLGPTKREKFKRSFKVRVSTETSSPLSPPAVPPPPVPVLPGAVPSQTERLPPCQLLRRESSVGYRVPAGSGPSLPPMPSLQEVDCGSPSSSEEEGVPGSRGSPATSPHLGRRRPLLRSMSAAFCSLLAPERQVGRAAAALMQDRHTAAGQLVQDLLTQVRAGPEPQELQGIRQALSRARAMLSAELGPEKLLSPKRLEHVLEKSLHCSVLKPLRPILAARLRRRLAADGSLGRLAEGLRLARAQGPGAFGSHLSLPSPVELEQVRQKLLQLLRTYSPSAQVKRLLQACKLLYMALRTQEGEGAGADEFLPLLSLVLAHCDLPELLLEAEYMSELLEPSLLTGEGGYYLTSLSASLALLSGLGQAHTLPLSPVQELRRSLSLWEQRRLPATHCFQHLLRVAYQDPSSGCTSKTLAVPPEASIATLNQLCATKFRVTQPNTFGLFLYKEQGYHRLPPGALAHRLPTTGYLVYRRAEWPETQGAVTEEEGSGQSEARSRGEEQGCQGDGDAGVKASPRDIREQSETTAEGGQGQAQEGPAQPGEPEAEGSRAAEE
NR1D1 modulator = Rev-erb alpha (human) modulation; AID 1259318; Rev-erbα–FITC-DNA binding, fluorescence polarization, 90 min; 370,000 tested, 0.79% active; P20393; activity, % at 10 µM;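 active = activity above about 14%, limit read from the data; passing the limit was not always enough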
Tb MetRS inh = Trypanosoma brucei MetRS inhibition | 360,000 tested, 0.4% active | inhibition, % at 11.9 µM | purified T. brucei MetRS, ATP depletion, Kinase-Glo luminescence | AID 624268;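 active = inhibition above a per-plate cutoff of the control wells' mean inhibition plus 3 SD, cut at about 5.5% in these data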
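technique = Kinase-Glo luminescence, ATP depletion format | system = purified MetRS (methionyl-tRNA synthetase) enzyme from Trypanosoma brucei | timing = 15 min preincubation, 2 h reaction, all 25 °C | evaluation = percent inhibition versus plate control medians | dosing = single dose, 11.9 µM final nominal, 0.9% final DMSO | also added = substrates ATP, L-methionine and bulk Escherichia coli tRNA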
Rin1-Abl confirm = confirmation of inhibitors of human Rin1-Abl interaction | inhibition, % at 7.35 µM | TR-FRET Rin1-Abl binding, purified proteins | 1,300 tested, 49% active | shares compounds with Rin1-Abl PPI inh
GFP quencher = counter-screen for Rin1-Abl inhibitors: GFP fluorescence quenchers; AID 602125; shares compounds with Rin1-Abl PPI inh; 1,300 tested, 8.5% active; inhibition, % at 6.75 µM; inhibitors/quenchers counterscreen;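 also: ABL1-eGFP fusion protein alone without its partner RIN1-SBP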
GFP quench DR = quenches GFP in dose response, Rin1-Abl counter-screen; shares compounds with Rin1-Abl PPI inh; GFP fluorescence interference/quenching counterscreen; IC50, µM; 230 tested, under 10 active; AID 602182; call rule not given here;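 also: ABL1-eGFP fusion protein alone without its RIN1 binding partner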
Tb MetRS conf = Trypanosoma brucei MetRS inhibition confirmed | shares compounds with Tb MetRS inh | T. brucei MetRS enzyme, luminescence (ATP depletion) | inhibition, % at 11.9 µM | 1,400 tested, 93% active | AID 624412; in the data active = inhibition above about 7%
Jurkat cytotox = kills Jurkat cells in T. brucei MetRS counterscreen; 1,400 tested, 12% active; Jurkat cells viability, ATP luminescence; inhibition, % at 8.3 µM; shares compounds with Tb MetRS inh; in the data active = inhibition above about 15%
Tb MetRS inh FP = orthogonal test for Trypanosoma brucei MetRS inhibitors; shares compounds with Tb MetRS inh; purified T. brucei MetRS, fluorescence polarization; inhibition, % at 11.9 µM; 1,400 tested, 44% active; AID 651607; in the data active = inhibition above about 17%
PG9 bind confirm = confirmation of small molecules binding HIV-1 gp120 antibody PG9; shares compounds with PG9 binder; TR-FRET PG9 antibody binding, biochemical; inhibition, % at 6.7 µM; 1,500 tested, 90% active; AID 651571; in the data active = inhibition above about 9%
PGV04 counter = binds control antibody PGV04 in PG9 binder counter-screen. AID 651604. shares compounds with PG9 binder. TR-FRET PGV04 antibody-gp120 binding, biochemical. 1,500 tested, 95% active. inhibition, % at 6.7 µM; in the data active = inhibition above about 9.5%
Rev-erbA confirm = Rev-erb alpha (human) modulation, hit confirmation | shares compounds with NR1D1 modulator | Rev-erb alpha FITC-DNA binding, fluorescence polarization, 90 min | activation, % at 25 µM | 3,000 tested, 61% active | AID 1259319;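 active = activation at or above a set limit, or at least 3 SD above the negative control mean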
RORg counter = RORgamma DNA-binding activity, dose-response counter-screen. shares compounds with NR1D1 modulator. purified RORgamma protein-FITC-DNA binding, fluorescence polarization. IC50, µM. 910 tested, 8% active;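 active = Compounds whose fitted half-maximal concentration for disrupting protein-DNA binding is below 10 micromolar; the record names Rev-erb in its text, so the target is in doubt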
Hits are given with their value; 0 = inactive; - = no result shown. Rule as the data show it, unless noted: active = inhibition above about 6.5%; inactive = the rest.

SMILES	PG9 binder	Rin1-Abl PPI inh	NR1D1 modulator	Tb MetRS inh	others
CCCC(C)C1(CC)C(=O)NC(=Nc2ccc(F)cc2)NC1=O (stereo unspecified)	0	0	0	0
Cc1cccc(Cc2cnc[nH]2)c1C	-	-	0	-
Cc1ccc(-n2c(O)c(/C=N/c3ncc(Br)cc3Br)c(=O)[nH]c2=O)cc1	0	0	131	0	Rev-erbA confirm=143;RORg counter=0
O=C1C=C2C=C[C@@H]3C[C@@]2(O1)[C@H]1CCCCN31	-	-	0	-
N#Cc1cc2c(nc1SCC(=O)Nc1cc(Cl)ccc1Cl)C1CCN2CC1	0	0	0	0
CN1CCc2cc3c(cc2C1O)OCO3 (stereo unspecified)	-	-	0	-
O=[N+]([O-])c1ccc(NC2CCCC2)c2ccncc12	-	0	-	0
CCOC(=O)c1c(NC(=O)c2c(N)n(CCCOC)c3nc4ccccc4nc23)sc2c1CCCC2	0	0	0	0
C=C(C)c1cccc(C(C)(C)NC(=O)NC2CN3CCC2CC3)c1 (stereo unspecified)	0	0	38	0	Rev-erbA confirm=46
COc1ccc(C(=O)C2CCCN(Cc3cnc(C)s3)C2)c(OC)c1 (stereo unspecified)	0	9.9	0	0	Rin1-Abl confirm=0;GFP quencher=0
CNC(=O)Oc1cccc2c1OC(C)(C)C2	-	-	0	-
NC(=O)OCCSc1nnc(-c2cccc(C(N)=S)c2)o1	0	0	0	16	Tb MetRS conf=10;Jurkat cytotox=0;Tb MetRS inh FP=0
CCOC(=O)C1CCCN(c2ccc([N+](=O)[O-])c3nonc23)C1 (stereo unspecified)	0	0	57	0	Rev-erbA confirm=57;RORg counter=2.5
O=C1NC(=O)C(=Cc2ccc(N3CCOCC3)o2)C(=O)N1	0	0	30	0	Rev-erbA confirm=28
CC(=O)[O][Hg][c]1ccccc1	-	-	0	-
CC(C)NCC(O)c1ccccc1Cl (stereo unspecified)	-	-	0	-
CCCC1(CCC)C(=O)NC(=Nc2ccccc2)NC1=O	0	0	0	12	Tb MetRS conf=19;Jurkat cytotox=0;Tb MetRS inh FP=0
O=[N+]([O-])c1ccc(N2CCCC2)c2ccncc12	0	0	36	0	Rev-erbA confirm=35;RORg counter=0
Cc1c(C(=O)c2cccc3ccccc23)c2cccc3c2n1[C@H](CN1CCOCC1)CO3	0	0	27	0	Rev-erbA confirm=16
CCn1nc(/C=C/c2ccccc2)nc2c(=O)n(C)c(=O)nc1-2	0	26	0	18	Rin1-Abl confirm=40;GFP quencher=0;GFP quench DR=0;Tb MetRS conf=36;Jurkat cytotox=57;Tb MetRS inh FP=0
CCCC1(CCC)C(=O)NC(=NCc2ccccc2)NC1=O	0	0	0	0
CN1C(=O)C(=Cc2ccc(SC3CCCCC3)o2)C(=O)N(C)C1=O	0	0	0	0
C[C@]12CC[C@H](O)CC1=CCC1C2CC[C@]2(C)C(=O)CC[C@@H]12 (stereo partly specified)	-	-	0	-
Clc1ccc(COC(Cn2ccnc2)c2ccc(Cl)cc2Cl)c(Cl)c1 (stereo unspecified)	0	0	0	42	Tb MetRS conf=58;Jurkat cytotox=0;Tb MetRS inh FP=46
CC(=O)NC1CCSC1=O (stereo unspecified)	-	-	0	-
SMILES	PG9 binder	Rin1-Abl PPI inh	NR1D1 modulator	Tb MetRS inh	others
O=C(CN1CCOCC1)c1cccc2ccccc12	0	0	0	0
Cc1nccc2c1[nH]c1ccc(Br)cc12	0	0	0	9.0	Tb MetRS conf=17;Jurkat cytotox=0;Tb MetRS inh FP=0
CCN1C(=O)C(=C/C=C/c2ccco2)C(=O)N(CC)C1=S	0	0	0	0
N#Cc1cc2c(nc1SCC(=O)Nc1ccc(Cl)cc1)C1CCN2CC1	0	0	0	9.2	Tb MetRS conf=15;Jurkat cytotox=20;Tb MetRS inh FP=0
CCN1C(=O)C(=C2C=C(C)N(Cc3ccco3)C(C)=C2)C(=O)N(CC)C1=S	20	0	0	0	PG9 bind confirm=22;PGV04 counter=27
CCC1C(=O)OCC1Cc1cncn1C (stereo unspecified)	-	-	0	-
S=C=NCc1ccccc1	-	-	0	-
O=C(O)c1ccccc1-c1c2cc(Br)c(=O)cc-2oc2[c]([Hg])c(O)c(Br)cc12	-	-	118	-	Rev-erbA confirm=79
O=C(CNC(=O)OCc1ccccc1)NC(Cc1ccccc1)P(=O)(Oc1ccccc1)Oc1ccccc1 (stereo unspecified)	-	-	0	-
O=C1NC2NC(=O)N([N+](=O)[O-])C2N1 (stereo unspecified)	0	8.7	0	0	Rin1-Abl confirm=8.6;GFP quencher=0
C[C@@H]1CC[C@H]2[C@@H](C)C(=O)O[C@@H]3OC4(C)CC[C@@H]1[C@]32OO4	-	-	0	-
O=C1CCO1	-	-	0	-
CCCC(C)C1(CC)C(=O)NC(=Nc2ccccc2)NC1=O (stereo unspecified)	0	0	0	8.7	Tb MetRS conf=18;Jurkat cytotox=0;Tb MetRS inh FP=0
COc1cc2c(cc1OC)[C@@]13CCN4CC5=CCOC6CC(=O)N2C1[C@H]6[C@H]5C[C@H]43 (stereo partly specified)	-	-	0	-
Cc1ccc(NC(=O)CN2C(=O)CN=C(c3ccccc3)c3cc(Cl)ccc32)cc1	0	0	0	59	Tb MetRS conf=81;Jurkat cytotox=0;Tb MetRS inh FP=53
O=c1[nH]c(=O)n(Cc2ccc(F)cc2)c(O)c1C=Nc1ccc(Cl)cc1	0	0	125	0	Rev-erbA confirm=0
Cn1c(O)c(/C=C2\C=Nc3ccccc32)c(=O)n(C)c1=O	18	0	0	0	PG9 bind confirm=13;PGV04 counter=28
CCOc1ccc(N=Cc2c(O)n(Cc3ccccc3)c(=S)[nH]c2=O)cc1	0	0	41	0	Rev-erbA confirm=0
NCC(O)c1cccc(O)c1 (stereo unspecified)	-	-	0	-
CCOCCCn1c(N)c(C(=O)Nc2sc3c(c2C(=O)OC)CCCC3)c2nc3ccccc3nc21	0	22	0	8.3	Rin1-Abl confirm=0;GFP quencher=0;Tb MetRS conf=0;Jurkat cytotox=0;Tb MetRS inh FP=0
O=C1NC(=O)C(=Cc2ccc(N3CCN(C(=O)c4ccccc4)CC3)c([N+](=O)[O-])c2)C(=O)N1	0	0	0	13	Tb MetRS conf=18;Jurkat cytotox=0;Tb MetRS inh FP=0
